ChEMBL document CHEMBL1926577, “Novel 1,3,4-heterodiazole analogues: synthesis and in-vitro antitumor activity” (2012)

Key:
Assay type in all cases: functional
[1] = test system: SR; test: Growth inhibition of human SR cells at 10 uM after 48 hrs by coulter counter method; conditions: read-out: GI
In short: (§1)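 NCI 60-cell-line panel, single dose. Compound dissolved first in DMSO, then diluted in phosphate-buffered saline so that every final dilution held under 1% DMSO. Duplicate wells received cells at 6 × 10⁴ cells/ml. Controls held PBS/DMSO at the same dilution. Plates were incubated 48 h at 37 °C under 5% CO₂. Cells were then diluted 10-fold in saline and counted on a Coulter counter, with counts corrected for the dilution. Results are given as percent growth inhibition.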

[2] = test system: MCF7; test: Growth inhibition of human MCF7 cells at 10 uM after 48 hrs by coulter counter method; conditions: MCF7, 48 h, read-out: GI; in short: as §1
[3] = test system: NCI/ADR-RES; test: Growth inhibition of human NCI/ADR-RES cells at 10 uM after 48 hrs by coulter counter method; conditions: read-out: GI; in short: as §1
[4] = test system: A498; test: Growth inhibition of human A498 cells at 10 uM after 48 hrs by coulter counter method; conditions: A498, 48 h, read-out: GI; in short: as §1
[5] = test system: CAKI-1; test: Growth inhibition of human Caki1 cells at 10 uM after 48 hrs by coulter counter method; conditions: CAKI-1, 48 h, read-out: GI; in short: as §1
[6] = test system: SK-MEL-5; test: Growth inhibition of human SK-MEL-5 cells at 10 uM after 48 hrs by coulter counter method; conditions: SK-MEL-5, 48 h, read-out: GI; in short: as §1
[7] = test system: UO-31; test: Growth inhibition of human UO31 cells at 10 uM after 48 hrs by coulter counter method; conditions: UO-31, 48 h, read-out: GI; in short: as §1
[8] = test system: OVCAR-8; test: Growth inhibition of human OVCAR8 cells at 10 uM after 48 hrs by coulter counter method; conditions: OVCAR-8, 48 h, read-out: GI; in short: as §1
[9] = test system: ACHN; test: Growth inhibition of human ACHN cells at 10 uM after 48 hrs by coulter counter method; conditions: read-out: GI; in short: as §1
[10] = test system: SF-268; test: Growth inhibition of human SF268 cells at 10 uM after 48 hrs by coulter counter method; conditions: SF-268, 48 h, read-out: GI; in short: as §1
[11] = test system: SNB-75; test: Growth inhibition of human SNB75 cells at 10 uM after 48 hrs by coulter counter method; conditions: SNB-75, 48 h, read-out: GI; in short: as §1
[12] = test system: MDA-MB-468; test: Growth inhibition of human MDA-MB-468 cells at 10 uM after 48 hrs by coulter counter method; conditions: MDA-MB-468, 48 h, read-out: GI; in short: as §1
[13] = test system: SN12C; test: Growth inhibition of human SN12C cells at 10 uM after 48 hrs by coulter counter method; conditions: read-out: GI; in short: as §1
[14] = test system: HT-29; test: Growth inhibition of human HT-29 cells at 10 uM after 48 hrs by coulter counter method; conditions: HT-29, 48 h, read-out: GI; in short: as §1
[15] = test system: CCRF-CEM; test: Growth inhibition of human CCRF-CEM cells at 10 uM after 48 hrs by coulter counter method; conditions: read-out: GI; in short: as §1
[16] = test system: SNB-19; test: Growth inhibition of human SNB19 cells at 10 uM after 48 hrs by coulter counter method; conditions: SNB-19, 48 h, read-out: GI; in short: as §1
[17] = test system: SK-MEL-28; test: Growth inhibition of human SK-MEL-28 cells at 10 uM after 48 hrs by coulter counter method; conditions: SK-MEL-28, 48 h, read-out: GI; in short: as §1
[18] = test system: RPMI-8226; test: Growth inhibition of human RPMI8226 cells at 10 uM after 48 hrs by coulter counter method; conditions: RPMI-8226, 48 h, read-out: GI; in short: as §1
[19] = test system: Malme-3M; test: Growth inhibition of human MALME-3M cells at 10 uM after 48 hrs by coulter counter method; conditions: read-out: GI; in short: as §1
[20] = test system: LOX IMVI; test: Growth inhibition of human LOXIMVI cells at 10 uM after 48 hrs by coulter counter method; conditions: read-out: GI; in short: as §1
[21] = test system: A549; test: Growth inhibition of human A549 cells at 10 uM after 48 hrs by coulter counter method; conditions: A549, 48 h, read-out: GI; in short: as §1
[22] = test system: BT-549; test: Growth inhibition of human BT549 cells at 10 uM after 48 hrs by coulter counter method; conditions: BT-549, 48 h, read-out: GI; in short: as §1
[23] = test system: T47D; test: Growth inhibition of human T47D cells at 10 uM after 48 hrs by coulter counter method; conditions: read-out: GI; in short: as §1
[24] = test system: NCI-H23; test: Growth inhibition of human NCI-H23 cells at 10 uM after 48 hrs by coulter counter method; conditions: NCI-H23, 48 h, read-out: GI; in short: as §1
[25] = test system: PC-3; test: Growth inhibition of human PC3 cells at 10 uM after 48 hrs by coulter counter method; conditions: PC-3, 48 h, read-out: GI; in short: as §1
[26] = test system: MOLT-4; test: Growth inhibition of human MOLT4 cells at 10 uM after 48 hrs by coulter counter method; conditions: MOLT-4, 48 h, read-out: GI; in short: as §1
[27] = test system: KM12; test: Growth inhibition of human KM12 cells at 10 uM after 48 hrs by coulter counter method; conditions: KM12, 48 h, read-out: GI; in short: as §1
[28] = test system: HCT-116; test: Growth inhibition of human HCT116 cells at 10 uM after 48 hrs by coulter counter method; conditions: HCT-116, 48 h, read-out: GI; in short: as §1
[29] = test system: SK-MEL-2; test: Growth inhibition of human SK-MEL-2 cells at 10 uM after 48 hrs by coulter counter method; conditions: SK-MEL-2, 48 h, read-out: GI; in short: as §1
[30] = test system: EKVX; test: Growth inhibition of human EKVX cells at 10 uM after 48 hrs by coulter counter method; conditions: read-out: GI; in short: as §1
[31] = test system: SF-295; test: Growth inhibition of human SF295 cells at 10 uM after 48 hrs by coulter counter method; conditions: SF-295, 48 h, read-out: GI; in short: as §1
[32] = test system: HL-60(TB); test: Growth inhibition of human HL-60(TB) cells at 10 uM after 48 hrs by coulter counter method; conditions: HL-60, 48 h, read-out: GI
In short: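 Single-dose screen on the NCI 60-line panel (leukemia subpanel). Compound is dissolved in DMSO and diluted in PBS, with final DMSO below 1%. Duplicate wells hold 6 × 10⁴ cells/ml at 37 °C, 5% CO₂, for 48 h. Cells are counted by Coulter counter after 10-fold saline dilution. Read-out is percent growth versus PBS/DMSO controls, expressed as % growth inhibition.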

[33] = test system: U-251; test: Growth inhibition of human U251 cells at 10 uM after 48 hrs by coulter counter method; conditions: U-251, 48 h, read-out: GI; in short: as §1
[34] = test system: HCT-15; test: Growth inhibition of human HCT15 cells at 10 uM after 48 hrs by coulter counter method; conditions: HCT-15, 48 h, read-out: GI; in short: as §1
[35] = test system: M14; test: Growth inhibition of human M14 cells at 10 uM after 48 hrs by coulter counter method; conditions: M14, 48 h, read-out: GI; in short: as §1
[36] = test system: NCI-H226; test: Growth inhibition of human NCI-H226 cells at 10 uM after 48 hrs by coulter counter method; conditions: NCI-H226, 48 h, read-out: GI; in short: as §1
[37] = test system: MDA-MB-435; test: Growth inhibition of human MDA-MB-435 cells at 10 uM after 48 hrs by coulter counter method; conditions: MDA-MB-435, 48 h, read-out: GI; in short: as §1
[38] = test system: IGROV-1; test: Growth inhibition of human IGROV1 cells at 10 uM after 48 hrs by coulter counter method; conditions: IGROV-1, 48 h, read-out: GI; in short: as §1
[39] = test system: NCI-H522; test: Growth inhibition of human NCI-H522 cells at 10 uM after 48 hrs by coulter counter method; conditions: NCI-H522, 48 h, read-out: GI; in short: as §1
[40] = test system: UACC-257; test: Growth inhibition of human UACC257 cells at 10 uM after 48 hrs by coulter counter method; conditions: UACC-257, 48 h, read-out: GI; in short: as §1
[41] = test system: 786-0; test: Growth inhibition of human 786-0 cells at 10 uM after 48 hrs by coulter counter method; conditions: 786-0, 48 h, read-out: GI; in short: as §1
[42] = test system: TK-10; test: Growth inhibition of human TK10 cells at 10 uM after 48 hrs by coulter counter method; conditions: TK-10, 48 h, read-out: GI; in short: as §1
[43] = test system: NCI-H322M; test: Growth inhibition of human NCI-H322M cells at 10 uM after 48 hrs by coulter counter method; conditions: read-out: GI; in short: as §1
[44] = test system: UACC-62; test: Growth inhibition of human UACC62 cells at 10 uM after 48 hrs by coulter counter method; conditions: UACC-62, 48 h, read-out: GI; in short: as §1
[45] = test system: K562; test: Growth inhibition of human K562 cells at 10 uM after 48 hrs by coulter counter method; conditions: K562, 48 h, read-out: GI; in short: as §1

`O=C(CCN1CCCCC1)Nc1nnc(-c2ccc(Cl)cc2)s1` gave an inhibition of growth at 10 µM [1] of 11.9%, an inhibition of growth at 10 µM [2] of less than 10% and an inhibition of growth at 10 µM [3] of less than 10%. For the same compound, the inhibition of growth at 10 µM [4] was 11.6%, the inhibition of growth at 10 µM [5] was 18.8% and the inhibition of growth at 10 µM [6] was 24.7%. It also gave an inhibition of growth at 10 µM [7] of 28.6%, an inhibition of growth at 10 µM [8] of less than 10% and an inhibition of growth at 10 µM [9] of less than 10%. It also gave an inhibition of growth at 10 µM [10] of less than 10%, an inhibition of growth at 10 µM [11] of less than 10% and an inhibition of growth at 10 µM [12] of less than 10%. The inhibition of growth at 10 µM [13] was less than 10%, the inhibition of growth at 10 µM [14] was less than 10% and the inhibition of growth at 10 µM [15] was less than 10%. For the same compound, the inhibition of growth at 10 µM [16] was less than 10%, the inhibition of growth at 10 µM [17] was less than 10% and the inhibition of growth at 10 µM [18] was less than 10%. It also gave an inhibition of growth at 10 µM [19] of 10.7%, an inhibition of growth at 10 µM [20] of less than 10% and an inhibition of growth at 10 µM [21] of less than 10%. The inhibition of growth at 10 µM [22] was less than 10%, the inhibition of growth at 10 µM [23] was less than 10% and the inhibition of growth at 10 µM [24] was less than 10%. For the same compound, the inhibition of growth at 10 µM [25] was less than 10%, the inhibition of growth at 10 µM [26] was less than 10% and the inhibition of growth at 10 µM [27] was less than 10%. For the same compound, the inhibition of growth at 10 µM [28] was less than 10%, the inhibition of growth at 10 µM [29] was less than 10% and the inhibition of growth at 10 µM [30] was 20.4%. It also gave an inhibition of growth at 10 µM [31] of 11%, an inhibition of growth at 10 µM [32] of less than 10% and an inhibition of growth at 10 µM [33] of 12%. It also gave an inhibition of growth at 10 µM [34] of less than 10%, an inhibition of growth at 10 µM [35] of less than 10% and an inhibition of growth at 10 µM [36] of less than 10%. For the same compound, the inhibition of growth at 10 µM [37] was less than 10%, the inhibition of growth at 10 µM [38] was less than 10% and the inhibition of growth at 10 µM [39] was 19.5%. It also gave an inhibition of growth at 10 µM [40] of less than 10%, an inhibition of growth at 10 µM [41] of less than 10% and an inhibition of growth at 10 µM [42] of less than 10%. It also gave an inhibition of growth at 10 µM [43] of less than 10%, an inhibition of growth at 10 µM [44] of less than 10% and an inhibition of growth at 10 µM [45] of less than 10%.
